Results as given in ChEMBL document CHEMBL5143728, “Next-Generation Diprovocims with Potent Human and Murine TLR1/TLR2 Agonist Activity That Activate the Innate and Adaptive Immune Response” (J Med Chem, 2022).

Tests used:
Toll-like receptor 1/2 = Toll-like receptor 1/2 (Homo sapiens, UniProt O60603+Q15399); assay: Agonist activity at TLR1/TLR2 in human THP-1 derived macrophages assessed as stimulation of TNF alpha release measured for 4 hrs by ELISA based assay relative to diprovocim-1; format: cell-based; parameters: Activity: concentration or dose not given beside the values
Method in brief: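 THP-1 cells differentiated with 100 nM PMA in RPMI/10% FBS for 24 h, washed, then rested 24 h in fresh medium. Seeded at 0.5 × 10⁵ cells/well and exposed to graded compound concentrations for 4 h, with final DMSO held at 0.1%. LPS served as positive control and DMSO as negative control. Supernatant human TNF-α was read by ELISA. EC50 from duplicate means.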

[1] = biological target: Toll-like receptor 1/2 (Mus musculus) (UniProt Q9QUN7+Q9EPQ1); assay: Agonist activity at TLR1/TLR2 in wild type C57BL/6J mouse macrophages assessed as stimulation of TNF alpha release measured for 4 hrs by ELISA based assay relative to diprovocim-1; format: cell-based; parameters: Activity: concentration or dose not given beside the values; details: Macrophage, filed as agonist
Method in brief: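 Thioglycolate-elicited peritoneal macrophages from wild type C57BL/6J mice, harvested by PBS lavage 4 d after i.p. 4% thioglycolate. Cultured in DMEM/10% FBS at 37 °C, 5% CO2, seeded at 1 × 10⁵ cells/well and exposed to graded compound concentrations for 4 h, with final DMSO ≤0.5% held constant. LPS served as positive control. Supernatant mouse TNF-α was read by ELISA. EC50 from duplicate means.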

SMILES	Activity (Toll-like receptor 1/2; filed as agonist) [%]	Activity [1] [%]	Activity (Toll-like receptor 1/2) [%]
Cc1ccc(S(=O)(=O)n2cnc(C[C@H](NC(=O)OC(C)(C)C)C(=O)OCCCCCCCCCCCCNC(=O)[C@@H]3CN(C(=O)c4ccc(C(=O)N5C[C@@H](C(=O)N[C@H]6C[C@@H]6c6ccccc6)[C@H](C(=O)N[C@H]6C[C@@H]6c6ccccc6)C5)cc4)C[C@H]3C(=O)N[C@H]3C[C@@H]3c3ccccc3)c2)cc1	90	110	
CC(C)(C)OC(=O)COCCCCCCCCCCCCNC(=O)[C@@H]1CN(C(=O)c2ccc(C(=O)N3C[C@@H](C(=O)N[C@H]4C[C@@H]4c4ccccc4)[C@H](C(=O)N[C@H]4C[C@@H]4c4ccccc4)C3)cc2)C[C@H]1C(=O)N[C@H]1C[C@@H]1c1ccccc1	100	270	
CC(C)(C)OC(=O)NC1(C(=O)OCCCCCCCCCCCCNC(=O)[C@@H]2CN(C(=O)c3ccc(C(=O)N4C[C@@H](C(=O)N[C@H]5C[C@@H]5c5ccccc5)[C@H](C(=O)N[C@H]5C[C@@H]5c5ccccc5)C4)cc3)C[C@H]2C(=O)N[C@H]2C[C@@H]2c2ccccc2)CC1	100	220	
CC(C)(C)OCC(=O)OCCCCCCCCCCCCNC(=O)[C@@H]1CN(C(=O)c2ccc(C(=O)N3C[C@@H](C(=O)N[C@H]4C[C@@H]4c4ccccc4)[C@H](C(=O)N[C@H]4C[C@@H]4c4ccccc4)C3)cc2)C[C@H]1C(=O)N[C@H]1C[C@@H]1c1ccccc1	100	230	
CC(C)(C)OC(=O)N[C@@H](Cc1ccccc1)C(=O)OCCCCCCCCCCCCNC(=O)[C@@H]1CN(C(=O)c2ccc(C(=O)N3C[C@@H](C(=O)N[C@H]4C[C@@H]4c4ccccc4)[C@H](C(=O)N[C@H]4C[C@@H]4c4ccccc4)C3)cc2)C[C@H]1C(=O)N[C@H]1C[C@@H]1c1ccccc1	100	220	
CC(C)(C)OC(=O)NCCOCCOCCOCCOCCC(=O)OCCCCCCCCCCCCNC(=O)[C@@H]1CN(C(=O)c2ccc(C(=O)N3C[C@@H](C(=O)N[C@H]4C[C@@H]4c4ccccc4)[C@H](C(=O)N[C@H]4C[C@@H]4c4ccccc4)C3)cc2)C[C@H]1C(=O)N[C@H]1C[C@@H]1c1ccccc1	90	150	
O=C(COCc1ccccc1)OCCCCCCCCCCCCNC(=O)[C@@H]1CN(C(=O)c2ccc(C(=O)N3C[C@@H](C(=O)N[C@H]4C[C@@H]4c4ccccc4)[C@H](C(=O)N[C@H]4C[C@@H]4c4ccccc4)C3)cc2)C[C@H]1C(=O)N[C@H]1C[C@@H]1c1ccccc1	130	220	
O=C(CNC(=O)OCC(Cl)(Cl)Cl)OCCCCCCCCCCCCNC(=O)[C@@H]1CN(C(=O)c2ccc(C(=O)N3C[C@@H](C(=O)N[C@H]4C[C@@H]4c4ccccc4)[C@H](C(=O)N[C@H]4C[C@@H]4c4ccccc4)C3)cc2)C[C@H]1C(=O)N[C@H]1C[C@@H]1c1ccccc1	100	300	
CN(C)CC(=O)OCCCCCCCCCCCCNC(=O)[C@@H]1CN(C(=O)c2ccc(C(=O)N3C[C@@H](C(=O)N[C@H]4C[C@@H]4c4ccccc4)[C@H](C(=O)N[C@H]4C[C@@H]4c4ccccc4)C3)cc2)C[C@H]1C(=O)N[C@H]1C[C@@H]1c1ccccc1	100	140	
O=C(NCCCCCCCCCCCCO)[C@@H]1CN(C(=O)c2ccc(C(=O)N3C[C@@H](C(=O)N[C@H]4C[C@@H]4c4ccccc4)[C@H](C(=O)N[C@H]4C[C@@H]4c4ccccc4)C3)cc2)C[C@H]1C(=O)N[C@H]1C[C@@H]1c1ccccc1	90	110	
NCC(=O)OCCCCCCCCCCCCNC(=O)[C@@H]1CN(C(=O)c2ccc(C(=O)N3C[C@@H](C(=O)N[C@H]4C[C@@H]4c4ccccc4)[C@H](C(=O)N[C@H]4C[C@@H]4c4ccccc4)C3)cc2)C[C@H]1C(=O)N[C@H]1C[C@@H]1c1ccccc1	100	100	
C#CCN(C)CC(=O)OCCCCCCCCCCCCNC(=O)[C@@H]1CN(C(=O)c2ccc(C(=O)N3C[C@@H](C(=O)N[C@H]4C[C@@H]4c4ccccc4)[C@H](C(=O)N[C@H]4C[C@@H]4c4ccccc4)C3)cc2)C[C@H]1C(=O)N[C@H]1C[C@@H]1c1ccccc1	40	100	
Nc1ccc(C(=O)OCCCCCCCCCCCCNC(=O)[C@@H]2CN(C(=O)c3ccc(C(=O)N4C[C@@H](C(=O)N[C@H]5C[C@@H]5c5ccccc5)[C@H](C(=O)N[C@H]5C[C@@H]5c5ccccc5)C4)cc3)C[C@H]2C(=O)N[C@H]2C[C@@H]2c2ccccc2)cc1	100	300	
CN(CC(=O)OCCCCCCCCCCCCNC(=O)[C@@H]1CN(C(=O)c2ccc(C(=O)N3C[C@@H](C(=O)N[C@H]4C[C@@H]4c4ccccc4)[C@H](C(=O)N[C@H]4C[C@@H]4c4ccccc4)C3)cc2)C[C@H]1C(=O)N[C@H]1C[C@@H]1c1ccccc1)C(=O)OC(C)(C)C	100	110	
Nc1ccc(COCCCCCCCCCCCCNC(=O)[C@@H]2CN(C(=O)c3ccc(C(=O)N4C[C@@H](C(=O)N[C@H]5C[C@@H]5c5ccccc5)[C@H](C(=O)N[C@H]5C[C@@H]5c5ccccc5)C4)cc3)C[C@H]2C(=O)N[C@H]2C[C@@H]2c2ccccc2)cc1	90	130	
C#CCCCCCCCCCCCCNC(=O)[C@@H]1CN(C(=O)c2ccc(C(=O)N3C[C@@H](C(=O)N[C@H]4C[C@@H]4c4ccccc4)[C@H](C(=O)N[C@H]4C[C@@H]4c4ccccc4)C3)cc2)C[C@H]1C(=O)N[C@H]1C[C@@H]1c1ccccc1	120	180	
CC(C)(C)OC(=O)NCCCCCCCCCCCCNC(=O)[C@@H]1CN(C(=O)c2ccc(C(=O)N3C[C@@H](C(=O)N[C@H]4C[C@@H]4c4ccccc4)[C@H](C(=O)N[C@H]4C[C@@H]4c4ccccc4)C3)cc2)C[C@H]1C(=O)N[C@H]1C[C@@H]1c1ccccc1	70	120	
O=C(NCCCCCCCCc1ccc(O)cc1)[C@@H]1CN(C(=O)c2ccc(C(=O)N3C[C@@H](C(=O)N[C@H]4C[C@@H]4c4ccccc4)[C@H](C(=O)N[C@H]4C[C@@H]4c4ccccc4)C3)cc2)C[C@H]1C(=O)N[C@H]1C[C@@H]1c1ccccc1	90	380	
O=C(CNC(=O)c1ccc(C(=O)O)cc1)OCCCCCCCCCCCCNC(=O)[C@@H]1CN(C(=O)c2ccc(C(=O)N3C[C@@H](C(=O)N[C@H]4C[C@@H]4c4ccccc4)[C@H](C(=O)N[C@H]4C[C@@H]4c4ccccc4)C3)cc2)C[C@H]1C(=O)N[C@H]1C[C@@H]1c1ccccc1	100	60	
O=C(CNC(=O)C(=O)O)OCCCCCCCCCCCCNC(=O)[C@@H]1CN(C(=O)c2ccc(C(=O)N3C[C@@H](C(=O)N[C@H]4C[C@@H]4c4ccccc4)[C@H](C(=O)N[C@H]4C[C@@H]4c4ccccc4)C3)cc2)C[C@H]1C(=O)N[C@H]1C[C@@H]1c1ccccc1	120	250	
CC(C)(C)OC(=O)NCC(=O)NCCCCCCCCCCCCNC(=O)[C@@H]1CN(C(=O)c2ccc(C(=O)N3C[C@@H](C(=O)N[C@H]4C[C@@H]4c4ccccc4)[C@H](C(=O)N[C@H]4C[C@@H]4c4ccccc4)C3)cc2)C[C@H]1C(=O)N[C@H]1C[C@@H]1c1ccccc1	90	90	
CC(C)(C)C(=O)NCC(=O)OCCCCCCCCCCCCNC(=O)[C@@H]1CN(C(=O)c2ccc(C(=O)N3C[C@@H](C(=O)N[C@H]4C[C@@H]4c4ccccc4)[C@H](C(=O)N[C@H]4C[C@@H]4c4ccccc4)C3)cc2)C[C@H]1C(=O)N[C@H]1C[C@@H]1c1ccccc1	110	110	
O=C(O)c1ccc(C(=O)NCCOCCCCCCCCCCCCNC(=O)[C@@H]2CN(C(=O)c3ccc(C(=O)N4C[C@@H](C(=O)N[C@H]5C[C@@H]5c5ccccc5)[C@H](C(=O)N[C@H]5C[C@@H]5c5ccccc5)C4)cc3)C[C@H]2C(=O)N[C@H]2C[C@@H]2c2ccccc2)cc1	100	50	
CC(C)(C)Oc1ccc(C(=O)OCCCCCCCCCCCCNC(=O)[C@@H]2CN(C(=O)c3ccc(C(=O)N4C[C@@H](C(=O)N[C@H]5C[C@@H]5c5ccccc5)[C@H](C(=O)N[C@H]5C[C@@H]5c5ccccc5)C4)cc3)C[C@H]2C(=O)N[C@H]2C[C@@H]2c2ccccc2)cc1		150	< 50
O=C(O)c1ccc(C(=O)OCCCCCCCCCCCCNC(=O)[C@@H]2CN(C(=O)c3ccc(C(=O)N4C[C@@H](C(=O)N[C@H]5C[C@@H]5c5ccccc5)[C@H](C(=O)N[C@H]5C[C@@H]5c5ccccc5)C4)cc3)C[C@H]2C(=O)N[C@H]2C[C@@H]2c2ccccc2)cc1	100	120	
CC(C)(C)OC(=O)N[C@@H](CSCc1ccccc1)C(=O)OCCCCCCCCCCCCNC(=O)[C@@H]1CN(C(=O)c2ccc(C(=O)N3C[C@@H](C(=O)N[C@H]4C[C@@H]4c4ccccc4)[C@H](C(=O)N[C@H]4C[C@@H]4c4ccccc4)C3)cc2)C[C@H]1C(=O)N[C@H]1C[C@@H]1c1ccccc1	100	200	
COC(=O)NCC(=O)OCCCCCCCCCCCCNC(=O)[C@@H]1CN(C(=O)c2ccc(C(=O)N3C[C@@H](C(=O)N[C@H]4C[C@@H]4c4ccccc4)[C@H](C(=O)N[C@H]4C[C@@H]4c4ccccc4)C3)cc2)C[C@H]1C(=O)N[C@H]1C[C@@H]1c1ccccc1	100	120	
CNC(=O)CCCCCCCCCCCNC(=O)[C@@H]1CN(C(=O)c2ccc(C(=O)N3C[C@@H](C(=O)N[C@H]4C[C@@H]4c4ccccc4)[C@H](C(=O)N[C@H]4C[C@@H]4c4ccccc4)C3)cc2)C[C@H]1C(=O)N[C@H]1C[C@@H]1c1ccccc1	120	150	
NC(=O)CCCCCCCCCCCNC(=O)[C@@H]1CN(C(=O)c2ccc(C(=O)N3C[C@@H](C(=O)N[C@H]4C[C@@H]4c4ccccc4)[C@H](C(=O)N[C@H]4C[C@@H]4c4ccccc4)C3)cc2)C[C@H]1C(=O)N[C@H]1C[C@@H]1c1ccccc1	110	120	
